The results in this text go back to ChEMBL document CHEMBL1141669, “Nitrile analogs of meperidine as high affinity and selective sigma-1 receptor ligands” (Eur J Med Chem, 2008).

Some results are limits rather than exact numbers.

The target of test [1] is Kappa-type opioid receptor (Homo sapiens, UniProt P41145). The experiment in a line: Binding affinity to kappa opioid receptor.
Test [2] concerns the target Sigma non-opioid intracellular receptor 1 (Rattus norvegicus, UniProt Q9R0C9). The experiment in a line: Displacement of [3H](+)-pentazocine from sigma 1 opioid receptor in rat brain cerebellum. It counts as tissue-based. Put shortly:
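σ1 radioligand binding with 5 nM [3H](+)-pentazocine in 50 mM Tris–HCl, pH 8.0. Nonspecific binding defined with 10 µM haloperidol. Test ligand at twelve concentrations, 120 min at 25 °C.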
On the technique in general: In a radioligand displacement assay an active substance lowers the binding of a labelled ligand.

Another test addresses Mu-type opioid receptor (Homo sapiens, UniProt P35372). Nature of the test: Binding affinity to mu opioid receptor.
The species entered for another test is Rattus norvegicus. Nature of the test: Selectivity ratio of Ki for rat sigma 2 opioid receptor to Ki for rat sigma 1 opioid receptor.
Test [3] can be described thus: Displacement of [3H]ditolylguanidine from sigma 2 opioid receptor in rat brain cerebellum. It counts as tissue-based. Put shortly:
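σ2 sites labeled with 3 nM [3H]di-o-tolylguanidine, with 300 nM (+)-pentazocine present to mask σ1, in 50 mM Tris–HCl, pH 8.0. Nonspecific binding taken with 10 µM haloperidol. Twelve test-ligand concentrations, incubated 120 min at 25 °C.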

Test [4] has as its target Delta-type opioid receptor (Homo sapiens, UniProt P41143). The experiment in a line: Binding affinity to delta opioid receptor.

Chain of Delta-type opioid receptor (P41143 whole entry): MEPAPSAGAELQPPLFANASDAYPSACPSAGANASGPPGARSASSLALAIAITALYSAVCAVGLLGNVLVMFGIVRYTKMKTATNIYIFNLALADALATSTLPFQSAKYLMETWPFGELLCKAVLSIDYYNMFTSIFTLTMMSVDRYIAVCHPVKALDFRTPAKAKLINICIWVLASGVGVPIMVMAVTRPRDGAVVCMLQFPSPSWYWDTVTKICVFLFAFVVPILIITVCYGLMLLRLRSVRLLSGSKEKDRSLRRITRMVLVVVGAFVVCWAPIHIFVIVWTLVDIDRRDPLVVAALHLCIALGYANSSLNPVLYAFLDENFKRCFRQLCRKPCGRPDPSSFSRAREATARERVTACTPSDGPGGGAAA
Chain of Mu-type opioid receptor (P35372 whole entry): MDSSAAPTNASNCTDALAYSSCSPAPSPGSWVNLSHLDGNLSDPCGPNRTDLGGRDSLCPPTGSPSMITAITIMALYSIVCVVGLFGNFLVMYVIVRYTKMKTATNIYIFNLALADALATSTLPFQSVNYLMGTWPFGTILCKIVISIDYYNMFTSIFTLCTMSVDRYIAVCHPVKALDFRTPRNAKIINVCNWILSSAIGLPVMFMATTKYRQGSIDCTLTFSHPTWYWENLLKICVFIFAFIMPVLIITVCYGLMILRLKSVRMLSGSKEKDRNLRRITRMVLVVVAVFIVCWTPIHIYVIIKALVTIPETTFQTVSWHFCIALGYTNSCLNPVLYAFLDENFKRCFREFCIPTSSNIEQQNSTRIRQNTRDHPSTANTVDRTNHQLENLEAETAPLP
Chain of Sigma non-opioid intracellular receptor 1 (Q9R0C9 whole entry): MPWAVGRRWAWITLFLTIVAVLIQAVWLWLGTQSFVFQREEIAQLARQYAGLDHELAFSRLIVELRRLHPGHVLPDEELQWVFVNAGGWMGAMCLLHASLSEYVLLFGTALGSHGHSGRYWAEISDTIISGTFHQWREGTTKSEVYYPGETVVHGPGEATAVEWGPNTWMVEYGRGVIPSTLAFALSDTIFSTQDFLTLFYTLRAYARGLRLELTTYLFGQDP
Chain of Kappa-type opioid receptor (P41145 whole entry): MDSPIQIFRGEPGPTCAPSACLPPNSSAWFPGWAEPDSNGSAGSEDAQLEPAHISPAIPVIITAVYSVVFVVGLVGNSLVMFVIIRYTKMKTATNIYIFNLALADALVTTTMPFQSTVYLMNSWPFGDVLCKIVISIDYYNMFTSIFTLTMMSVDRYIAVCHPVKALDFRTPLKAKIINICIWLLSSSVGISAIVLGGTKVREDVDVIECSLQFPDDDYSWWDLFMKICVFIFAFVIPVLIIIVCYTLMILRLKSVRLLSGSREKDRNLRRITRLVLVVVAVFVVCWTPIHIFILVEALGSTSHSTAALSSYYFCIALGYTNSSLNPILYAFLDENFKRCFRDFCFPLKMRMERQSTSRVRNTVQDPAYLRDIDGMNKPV

With `N#CC1(c2ccccc2)CCN(Cc2ccccc2)CC1`, the Ki (usually the equilibrium dissociation constant of an inhibitor or competing ligand from its target) in test [1] was over 10 µM; in test [2], 0.00041 µM; at Mu-type opioid receptor, 5.9 µM; in test [3], 0.657 µM; in test [4], over 10 µM. The Ratio Ki in the test listed under Rattus norvegicus amounted to 1600.
`N#CC1(c2ccccc2)CCN(CCCc2ccccc2)CC1`: the values for the Ki in test [2] and in test [3] were 0.00038 µM and 0.046 µM, respectively. Moreover, the Ratio Ki in the test listed under Rattus norvegicus was 120.
In the case of `N#CC1(c2ccccc2)CCN(CCc2ccccc2)CC1`, the Ki was determined as 0.0033 µM in test [2] and 0.118 µM in test [3]. The Ratio Ki in the test filed under Rattus norvegicus came to 36.
For the compound `C=C(C)CN1CCC(C#N)(c2ccccc2)CC1`, the Ki in test [1] is over 10 µM; in test [2], 0.0037 µM; at Mu-type opioid receptor, over 10 µM; in test [3], 0.482 µM; in test [4], 5 µM. In the test listed under Rattus norvegicus, the Ratio Ki turned out to be 130.
In the case of `CN1CCC(C#N)(c2ccccc2)CC1`, the Ki in test [1] was over 10 µM; in test [2] it was 0.113 µM; at Mu-type opioid receptor it was over 10 µM; in test [3], 2.14 µM; in test [4] it was over 10 µM. The Ratio Ki in the test listed under Rattus norvegicus worked out at 19.
With `C=CCN1CCC(C#N)(c2ccccc2)CC1`, the Ki in test [1] was over 10 µM; in test [2], 0.0022 µM; at Mu-type opioid receptor, over 10 µM; in test [3] it was 0.662 µM; in test [4], over 10 µM. Moreover, in the test filed under Rattus norvegicus, the Ratio Ki is 300.
`CCCN1CCC(C#N)(c2ccccc2)CC1`: the Ki in test [2] was found to be 0.0017 µM; in test [3], 0.143 µM. Further, the Ratio Ki in the test listed under Rattus norvegicus was found to be 84.
In the case of `c1ccc(CCN2CCN(c3ccccn3)CC2)cc1`, the Ki in test [2] amounted to 0.322 µM; in test [3], 0.17 µM. Moreover, the Ratio Ki in the test listed under Rattus norvegicus was found to be 0.53.
The matching figures for `CC(C)CN1CCC(C#N)(c2ccccc2)CC1`: 0.00035 µM, 0.063 µM and 180.
Consider `c1ccc(CCN2CCCCC2)cc1` [1-PHENETHYLPIPERIDINE], for which the Ki came out at 0.03 µM in test [2] and 0.138 µM in test [3]. Moreover, the Ratio Ki in the test filed under Rattus norvegicus came out at 5.
In the case of `N#CC1(c2ccccc2)CCN(CCCCc2ccccc2)CC1`, the Ki is over 10 µM in test [1]; 0.049 µM in test [2]; 9.8 µM at Mu-type opioid receptor; 1.31 µM in test [3]; over 10 µM in test [4]. In addition, the Ratio Ki in the test listed under Rattus norvegicus stood at 27.
